# From article PMC2606940 (The Journal of General Physiology, 2009)
# Where a chain is given by its changes, count along the chain named. Counter-ions that a name gives are not always drawn.
# Assays:
# [1] = target: T1, CLC-0 E166A mutant (Torpedo marmorata, UniProt P21564, C212S/E166A); assay type: cell-based; conditions: for K1/2 (range in words): −140 mV (Fig. 10 C)
# T1 sequence (P21564 1-805 E166A/C212S): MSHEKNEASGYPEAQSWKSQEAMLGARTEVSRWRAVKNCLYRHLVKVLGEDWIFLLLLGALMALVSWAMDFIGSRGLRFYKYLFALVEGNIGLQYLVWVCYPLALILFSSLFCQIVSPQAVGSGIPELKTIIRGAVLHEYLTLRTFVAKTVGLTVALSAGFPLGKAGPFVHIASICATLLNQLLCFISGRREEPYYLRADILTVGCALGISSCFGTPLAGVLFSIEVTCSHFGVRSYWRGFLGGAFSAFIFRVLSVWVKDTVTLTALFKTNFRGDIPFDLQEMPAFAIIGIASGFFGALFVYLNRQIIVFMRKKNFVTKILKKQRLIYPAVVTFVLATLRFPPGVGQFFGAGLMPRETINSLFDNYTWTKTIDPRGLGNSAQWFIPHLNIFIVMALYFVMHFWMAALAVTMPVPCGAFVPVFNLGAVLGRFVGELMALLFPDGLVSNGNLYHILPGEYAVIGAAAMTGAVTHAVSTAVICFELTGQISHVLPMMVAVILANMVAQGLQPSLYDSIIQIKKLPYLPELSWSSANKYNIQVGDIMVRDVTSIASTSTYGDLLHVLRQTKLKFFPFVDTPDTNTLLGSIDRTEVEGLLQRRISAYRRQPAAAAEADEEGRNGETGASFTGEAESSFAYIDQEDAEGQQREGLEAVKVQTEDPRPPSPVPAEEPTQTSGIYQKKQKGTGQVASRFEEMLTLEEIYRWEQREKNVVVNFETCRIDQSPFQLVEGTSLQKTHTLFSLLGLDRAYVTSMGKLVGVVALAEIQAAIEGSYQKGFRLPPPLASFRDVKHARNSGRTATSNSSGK
# Outline: (§1)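 HEK293 cells expressed C212S-background CLC-0 mutants and were recorded 1–3 d post-transfection as inside-out patches in symmetrical 130 mM NaCl, 10 mM HEPES, pH 7.4. CPA, fatty acids or alkyl sulfates flowed continuously on the cytoplasmic side. C10–C12 compounds were diluted into bath solution from 10 mM DMSO stocks. Test steps ran from +80 to −160 mV after a +80 mV prepulse. Steady-state current was normalized to the mean of pre- and post-blocker controls, and a Langmuir K1/2 was taken at each voltage from ~4–6 patches.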
# [2] = target: T2, CLC-0 E166Q mutant (Torpedo marmorata, UniProt P21564, C212S/E166Q); assay type: cell-based; conditions: 5 μM SDS
# T2 sequence (P21564 1-805 E166Q/C212S): T1 sequence (P21564 1-805 E166A/C212S) with A166Q
# Outline: as §1
SMILES,blocking affinity (in words) [1],K1/2 (range in words) [1],further results
CS(=O)(=O)SCCS(=O)(=O)O [2-sulfonatoethyl MTS],lower affinities than that observed with SDS,–,–
CCC(=O)O [propionate],–,mM range,–
CCCCCCCCO [Octanol],low affinity,–,voltage dependence of the block [1]: no voltage dependence
CS(=O)(=O)SCCCCCS(=O)(=O)O [5-sulfonatopentyl MTS],lower affinities than that observed with SDS,–,–
"CCCCCCCCCCCCOS(=O)(=O)O [SDS, dodecyl sulfate]",high affinity,–,"effect on current [2]: very limited effect; block of current ([1]; 5 μM SDS, −160 mV): ~50%"
CCCCCCCCCC(=O)O [decanoate],–,low μM range,–
CCCCCCCCCCCC(=O)O [dodecanoate],–,low μM range,–
CCCC(=O)O [butyrate],–,mM range,–
